The text below walks through data of ChEMBL document CHEMBL2062427, “Synthesis, chemical reactivity as Michael acceptors, and biological potency of monocyclic cyanoenones, novel and highly potent anti-inflammatory and cytoprotective agents” (J Med Chem, 2012).

The subject of data set [1] is RAW264.7. The data set is described as follows: Antiinflammatory activity in mouse RAW264.7 cells assessed as inhibition of IFNgamma-stimulated NO production pretreated for 2 hrs before IFNgamma challenge measured after 24 hrs by Griess reaction. Type of data set: functional, cell-based. In outline: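 RAW 264.7 cells seeded at 30,000/well in triplicate; next day pre-treated 2 h with DMSO or 2-fold serial dilutions (0–200 nM or 0–10 µM), then IFN-γ 20 ng/mL for 24 h. Medium NO by Griess; viability by WST-1. IC50 from suppression of IFN-γ-induced NO normalized to viability; mean of three independent experiments, SD.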

In data set [2] the target is NAD(P)H dehydrogenase [quinone] 1 (Mus musculus) (UniProt Q64669). The data set can be described thus: Induction of NQO1 activity in mouse Hepa-1c1c7 cells assessed as concentration require to double the specific enzyme activity after 48 hrs. Type of data set: cell-based. In outline:
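Hepa1c1c7 cells, 10,000/well, grown 24 h, then exposed to serial dilutions for 48 h. Potency expressed as concentration doubling NQO1 specific enzyme activity (CD).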

The nature of data set [3]: Cytotoxicity against C57BL/6 mouse BMDM cells assessed as LDH release after 24 hrs. It counts as cell-based. The note with it: bone marrow-derived macrophages (BMDM cells). An outline of the steps: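 Macrophages exposed to compound without LPS for 24 h; culture supernatant assayed for % LDH released as cell-death measure. Averages of 2 independent experiments, SD.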

The test system of data set [4] is BMDM. The data set can be described thus: Antiinflammatory activity in C57BL/6 mouse BMDM cells assessed as inhibition of LPS-stimulated TNFalpha production at 0.1 uM pretreated for 1 hr before LPS challenge after 8 to 24 hrs by immunoassay. Type of data set: functional, cell-based. An outline of the steps:
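Macrophages pretreated with compound, then given LPS (100 ng/mL) 1 h after the start of compound exposure for 8 h or 24 h. Culture supernatants were collected at 8 h or 24 h and assayed for secreted TNF-α (pg/mL). Controls were untreated cells and cells given compound without LPS (24 h). Averages of 2 independent experiments; error is standard deviation.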

A short description of data set [5]: Induction of apoptosis in LPS-stimulated C57BL/6 mouse BMDM cells assessed as LDH release at 0.1 uM pretreated for 1 hr before LPS challenge after 8 hrs. Type of data set: cell-based. In outline:
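Cells were compound-treated, and LPS (100 ng/mL) was added 1 h after the start of compound treatment for 8 h. Supernatant lactate dehydrogenase was measured as % LDH released, as a cell-death read-out. Comparison arms were no-LPS (compound 24 h) and untreated cells. Mean of 2 independent experiments, with standard deviation error bars.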

Data set [6] relates to BMDM. The data set is described as follows: Antiinflammatory activity in C57BL/6 mouse BMDM cells assessed as inhibition of LPS-stimulated TNFalpha production at 0.5 uM pretreated for 1 hr before LPS challenge after 8 to 24 hrs by immunoassay. Type of data set: functional, cell-based. An outline of the steps:
(§1)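 Macrophages given compound at 0.5 µM; LPS 100 ng/mL added 1 h after start of compound treatment, for 8 h or 24 h. Supernatants collected at 8 or 24 h and assayed for LDH release (% released, cell death), TNF-α or IL-1β (pg/mL). Averages of 2 independent experiments, SD.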

Data set [7] concerns BMDM. The data set is described as follows: Antiinflammatory activity in C57BL/6 mouse BMDM cells assessed as inhibition of LPS-stimulated […] production at 0.5 uM pretreated for 1 hr before LPS challenge after 8 to 24 hrs by immunoassay. It counts as functional, cell-based. In outline:
as §1

Data set [8] is described as follows: Induction of apoptosis in LPS-stimulated C57BL/6 mouse BMDM cells assessed as LDH release at 0.5 uM pretreated for 1 hr before LPS challenge after 8 hrs. Type of data set: cell-based. An outline of the steps: as §1
Data set [9] in a line: Induction of apoptosis in LPS-stimulated C57BL/6 mouse BMDM cells assessed as LDH release at 0.5 uM pretreated for 1 hr before LPS challenge after 24 hrs. Type of data set: cell-based. An outline of the steps: as §1
Data set [10] has as its system RAW264.7. The data set can be described thus: Ratio of CDDO IC50 to compound IC50 for antiinflammatory activity in mouse RAW264.7 cells assessed as inhibition of IFNgamma-stimulated NO production. It counts as functional.

Structures are written as SMILES. Activity calls are given as the source filed them. No cut-off for these calls is given here.

Sequence of NAD(P)H dehydrogenase [quinone] 1 (Mus musculus) (Q64669 whole entry): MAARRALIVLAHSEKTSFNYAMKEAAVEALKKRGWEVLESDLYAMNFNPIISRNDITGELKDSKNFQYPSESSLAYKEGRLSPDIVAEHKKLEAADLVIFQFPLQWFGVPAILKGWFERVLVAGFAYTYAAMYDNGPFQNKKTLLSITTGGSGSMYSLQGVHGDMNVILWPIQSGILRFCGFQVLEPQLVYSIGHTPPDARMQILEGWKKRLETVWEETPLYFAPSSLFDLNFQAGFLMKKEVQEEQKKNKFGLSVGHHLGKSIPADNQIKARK

Consider `CC1(C)C=CC(=O)C(C#N)=C1`, for which the half-inhibitory concentration (IC50) in the data set on RAW264.7 [1] is 0.305 µM. Also, the CD in data set [2] was found to be 150 nM.

For the compound `C#C[C@]12C=C(C#N)C(=O)C=C1[C@@]1(C)C=C(C#N)C(=O)C(C)(C)[C@@H]1CC2` (racemic), in data set [3], the MNTC at 24 h came to 100 nM. The outcome in the data set with BMDM [4] was Active. The Activity result in data set [5] is on record as “Not Active”.

As for `NC(=O)Nc1sc(-c2ccc(F)cc2)cc1C(N)=O`, the MNTC at 24 h in [3] came out at 500 nM. In the data set on BMDM [6], the outcome was Active. In addition, in the data set with BMDM [7], the result was inactive. The Activity entry in data set [8] is “Toxic”.

For the compound `COC(=O)[C@]12CCC(C)(C)C[C@H]1[C@H]1C(=O)C=C3[C@@]4(C)C=C(C#N)C(=O)C(C)(C)[C@@H]4CC[C@@]3(C)[C@]1(C)CC2` [BARDOXOLONE METHYL], the MNTC at 24 h in data set [3] was found to be 500 nM. The result in the data set with BMDM [6] was Active. Besides, the Activity entry in data set [9] is on record as “Not Active”.

For the compound `C#CC1(C)C=C(C#N)C(=O)CC1` (stereo not drawn), the IC50 in the data set with RAW264.7 [1] is 0.152 µM. In data set [2], the CD worked out at 100 nM.

Turning to `CC1(C)C=C(C#N)C(=O)C(C)(C)C1`, the IC50 in the data set on RAW264.7 [1] amounted to 1.9 µM. For the same compound, the CD in data set [2] worked out at 1900 nM.

As to `CC1(C)CC[C@]2(C(=O)O)CC[C@]3(C)[C@H](C(=O)C=C4[C@@]5(C)C=C(C#N)C(=O)C(C)(C)[C@@H]5CC[C@]43C)[C@@H]2C1` [BARDOXOLONE], the IC50 in the data set with RAW264.7 [1] came to 0.0165 µM.

In the case of `CC#CC1(C)C=CC(=O)C(C#N)=C1` (stereo not drawn), in the data set on RAW264.7 [1], the IC50 was 0.0073 µM. For the same compound, the CD in data set [2] was 33 nM. Also, the “Ratio IC50” value with RAW264.7 [10] is 2.

For the compound `COC(=O)C1(C)C=CC(=O)C(C#N)=C1` (stereo not drawn), the IC50 in the data set on RAW264.7 [1] came to 0.058 µM. For the same compound, in data set [2], the CD amounted to 320 nM.

For the compound `C#CC1(C)C=CC(=O)C(C#N)=C1` (stereo not drawn), the IC50 in the data set on RAW264.7 [1] worked out at 0.0058 µM. The CD in [2] is 22 nM. In data set [3], the MNTC at 24 h is 500 nM. Further, the outcome with BMDM [6] and in the data set with BMDM [7] was Active. For the same compound, the Activity result in data set [8] is reported as “Toxic”. Besides, the “Ratio IC50” value in the data set with RAW264.7 [10] stood at 2.

Consider `C=CC1(C)C=CC(=O)C(C#N)=C1` (stereo not drawn), for which, in the data set with RAW264.7 [1], the IC50 was determined as 0.17 µM. Also, the CD in data set [2] was found to be 150 nM.

For `CC1(C#N)C=CC(=O)C(C#N)=C1` (stereo not drawn), in the data set with RAW264.7 [1], the IC50 was 0.219 µM. Further, the CD in data set [2] is 58 nM.
